Assay: Toxicity liver stage against HepG2, at 10uM
Format: cell-based
Parameters: test concentration 10 uM, cell line HepG2-A16-CD81EGFP
Settings: human, HepG2-A16-CD81EGFP cells; read-out: INHIBITION
In short: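 Uninfected HepG2-A16-CD81EGFP cells, 3 × 10^3 per well, 1536-well, plated on prespotted compound at 10 μM final, parasite-free screening media added to match infected plates; puromycin 10 μM positive, DMSO 0.5% negative; run in parallel with 48 h PbLuc assay at 37 °C, 5% CO2; viability by CellTiter-Glo luminescence, normalized to controls.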

| Compound | cytotoxicity at 10 µM [%] |
| --- | --- |
| Cc1cc(C2CCCN2CCCc2nc3ccccc3o2)on1 (stereo not given) | -5.58 |
| C[C@@H](NC(=O)c1cccn1C)c1c(-c2ccc(Cl)cc2)noc1C(=O)O | 3 |
| Cn1nnc(NCc2ccc(OCc3ccc(Cl)cc3)cc2)n1 | -2.56 |
| O=C(NCCCN1CCCC1=O)c1ccc(-n2ccc3ccccc32)s1 | 6.69 |
| COCCNC(=O)NCCS(=O)(=O)N1CCN(c2cccc(C)c2)CC1 | 4.31 |
| CCS(=O)(=O)N1CCC2(CC1)CN(C(=O)N(C)C)Cc1ccccc12 | 2.67 |
| Cc1cccc(CN2CCCC23CCNC3)n1 (stereo not given) | 4.82 |
| CCOCC(=O)N1CCC2(CC1)CN(Cc1cccnc1)C(=O)CO2 | -0.125 |
| COc1ccc(CN2CCO[C@H]3CN(C(=O)C4CC4)CC[C@H]3C2=O)cc1 | -147 |
| Cc1ccc(N2CCC3(CCN(C(=O)C4CCOC4)CC3)CC2)nn1 (stereo not given) | -0.28 |
| CCN(CC)Cc1cnc2n1CCN(C1CCOC1)CC2 (stereo not given) | -146 |
| CN1CCN(Cc2cn3c(n2)CN(CC2CC2)CC3)CC1 | -119 |
| CCOCC1CN(Cc2ccco2)Cc2ccnn2C1 (stereo not given) | -149 |
| O=C(CC1CC1)N1CCC2(CC1)CC(Oc1ccccc1)CO2 (stereo not given) | -0.82 |
| Cc1ccc(CN2CCC3(CC2)CC(NC(=O)c2ccccn2)CO3)o1 (stereo not given) | 3.8 |
| COc1cc(CCO)c(OC)c2c1OCO2 | -5.6 |
| O=C(CC1Cn2ncnc2NC1=O)Nc1ccccc1 (stereo not given) | 6.11 |
| COc1ccc(C(C)Nc2nc3c(C)nn(C)c3c(=O)n2C)cc1 (stereo not given) | 1.89 |
| Cc1nccn1-c1ccc(CN2CC3C[C@@H](O)CN3C[C@@H]2C)cc1 (stereo not given in full) | 6.26 |
| CNc1cncc(C2CCCN2S(=O)(=O)c2ccccc2)n1 (stereo not given) | -22 |
| O=C1Nc2ccccc2CN(CC2CCCC2)C12CCNC2 (stereo not given) | 7.83 |
| Cc1cnn(-c2ccc(S(=O)(=O)N(C)CC(F)F)cc2F)c1 | 9.75 |

| Compound | cytotoxicity at 10 µM [%] |
| --- | --- |
| CCn1cc(NC(=O)N2CCN(C(=O)Oc3ccccc3)CC2)cn1 | 1.1 |
| CC(C(=O)N1CCCC1)S(=O)(=O)Cc1nc(C(C)(C)C)no1 (stereo not given) | 8.18 |
| CC(C)(C)CC(=O)N1CCc2sccc2C1 | 3.61 |
| CCCc1c(C(=O)N2CCN(c3ncccn3)CC2)cnn1C | 3.38 |
| COc1cc(CO)ccc1OCc1nc(C(C)C)no1 | 6.3 |
| COC(=O)c1cccc(S(=O)(=O)Nc2ncc(C)s2)c1 | 0.158 |
| CCC1CCCCCN1C(=O)c1ccc(N2CCC(O)CC2)cc1 (stereo not given) | -9.77 |
| Cc1ccc(-c2nnn(CCN3C(=O)CCC3=O)n2)cc1 | 1.33 |
| COC(=O)C1CCN(C(=O)Cn2ccc(-c3ccsc3)n2)CC1 | -6.58 |
| CC(C)(C)CN(CCC#N)C(=O)Nc1cccc(N2CCNC2=O)c1 | -9.86 |
| Cc1nnc(NC(=O)N2CCC(N3CCCCC3)CC2)s1 | 7.15 |
| COc1cc2c(nn1)CCN(Cc1noc(-c3ccccc3)n1)C2 | -1.49 |
| CCC(C)S(=O)(=O)N(Cc1ccco1)Cc1ccccc1O (stereo not given) | 9.99 |
| Cc1csc(C(C)(C)NCc2ncc(-c3ccc(F)cc3)o2)n1 | 8.27 |
| CN(C)C(=O)c1cccc(CCNS(=O)(=O)c2ccccc2)c1 | -4.12 |
| NC(=O)CC1CCN(CC(O)c2ccc(Br)cc2)CC1 (stereo not given) | -7.74 |
| CCn1c(C)nnc1CN(C)C1CCN(Cc2ccon2)C1 (stereo not given) | 0.793 |
| Oc1cccc(C2CN(c3nnc(C4CC4)s3)CCO2)c1 (stereo not given) | 1.07 |
| CC(C)c1cnc(CN(C)C2CCN(CCc3ccncc3)C2)o1 (stereo not given) | -0.296 |
| COCCNC(=O)C1CCCN1S(=O)(=O)c1sc(=O)[nH]c1C (stereo not given) | 2.17 |
| OCC(O)CSCc1nnc(-c2ccc(Cl)cc2)o1 (stereo not given) | 10.8 |
| O=C(Cc1cnn(-c2ccccc2)n1)NC1CCOCC1 | -9.72 |

| Compound | cytotoxicity at 10 µM [%] |
| --- | --- |
| CCC1CN(C(=O)c2[nH]nc(C)c2Br)CCO1 (stereo not given) | -3.22 |
| O=C(NC1CCN(c2ncccn2)CC1)c1cc2c([nH]c1=O)CCC2 | 1.28 |
| O=C(CC(F)(F)F)NC(c1ccc(Cl)cc1)c1ncon1 (stereo not given) | 2.14 |
| Cc1nn(C)c(C)c1CC(C)NC(=O)NCc1ccoc1C (stereo not given) | 0.43 |
| CC(=O)NCCc1ccc(S(=O)(=O)Nc2ccc(C)cc2F)s1 | -5.48 |
| O=C1NC(c2cnc(C3CCC3)s2)Nc2ncccc21 (stereo not given) | 0.992 |
| CC1CN(Cc2ccccc2)CCCN1CCNS(C)(=O)=O (stereo not given) | -3.72 |
| CC(C)c1nc(C2CCCN(c3cnc4ccccc4n3)C2)no1 (stereo not given) | 2.11 |
| CCN(C)CC1CCN(C(=O)Nc2ccc(C)cc2)C1 (stereo not given) | 2.89 |
| CSC1(CNC(=O)c2cccc(-n3cccn3)c2)CCOCC1 | -2.44 |
| CC(NCC(F)(F)F)c1ccc(S(C)(=O)=O)c(F)c1 (stereo not given) | 1.79 |
| CC(c1cccnc1)N(C)Cc1csc(-c2ccccn2)n1 (stereo not given) | -10.4 |
| Fc1ccc(CN2CCCC(Cn3cncn3)C2)c2ncccc12 (stereo not given) | -12.4 |
| Cc1cc(C)n(CC(C)CNC(=O)[C@@H](C)NC(=O)OC(C)(C)C)n1 (stereo not given in full) | -4.25 |
| Cc1ccc2nc(C(=O)N3C[C@@H](C(=O)O)[C@H](c4ccccc4)C3)cn2c1 | 5.96 |
| Cc1ccc2nc(CN3CCN(C4CCCCC4)C(=O)C3)cc(O)c2c1 | 12.9 |
| NC(=O)c1cncc(N2CCN(Cc3cccc4nsnc34)CC2)n1 | 8.15 |
| COCc1ncc(CN2CCC3(CCNC(=O)CC3)CC2)cn1 | -147 |
| COCCC1(CO)CCCN(Cc2ccc(C(F)(F)F)nc2)C1 (stereo not given) | -146 |
| CN(C)CC1(O)CCCN(C(=O)CCn2cc(Cl)cn2)C1 (stereo not given) | -138 |
| COc1cccc2ccc(N3CCC(O)(c4ccc(C)cn4)CC3)nc12 | -0.942 |
| COCC(c1ccccn1)N(C)C(=O)c1cc(-c2cccn2C)n[nH]1 (stereo not given) | -3.39 |

| Compound | cytotoxicity at 10 µM [%] |
| --- | --- |
| COCC(=O)NCc1cc2n(n1)CCCN(Cc1ccccc1SC)C2 | 2.04 |
| COc1cccc(Cl)c1C(C(=O)O)N1CCC(Cn2cccn2)CC1 (stereo not given) | -12.5 |
| CC(C)C1CN(c2nccc(N)n2)CCC(=O)N1Cc1ccc(F)cc1 (stereo not given) | -5.04 |
| Cc1nn(C)c2nc(N3CCNC(=O)C3C(C)C)sc12 (stereo not given) | -10 |
| COc1ccc(CCN)cc1-c1ccc(S(C)(=O)=O)cc1 | -6.23 |
| O=c1cc(CN2CCCCC2c2cccc(F)c2)[nH]c2ncnn12 (stereo not given) | -3.46 |
| Cc1nc2c(c(NC(C)c3nnn[nH]3)n1)Cc1ccccc1OC2 (stereo not given) | 1.07 |
| CCOC(=O)c1n[nH]cc1CN1CCOC(Cc2ccc(F)cc2)C1 (stereo not given) | -3.92 |
| CCn1cc(C(=O)N2CCCC3(CCC(=O)N(CCC(C)C)C3)C2)cn1 (stereo not given) | -1.19 |
| CC(=O)C1(c2ccccc2)CCN(C(=O)C2CNCCO2)CC1 (stereo not given) | -3.73 |
| O=C(c1cncc(N2CCCC3(CCNCC3)CC2)n1)N1CCCCC1 | -3.38 |
| CC(=O)NCCNC(=O)C1(N2CCCCC2)Cc2ccccc2C1 | -6.53 |
| CCc1ccc2nc(NCCOCCO)cc(C)c2c1 | -2.78 |
| Cc1nn(C)c2ncnc(N3CCCC(OCc4ccccn4)C3)c12 (stereo not given) | 7.96 |
| COCCCN1CC2(CCCN(c3ncc4nc[nH]c4n3)C2)CCC1=O (stereo not given) | -5.64 |
| O=C(NCCc1nccs1)c1cn(CCN2CCNCC2)nn1 | -4.41 |
| O=C(c1ccc(-c2cnco2)cc1)N1CCC(Nc2cccnn2)CC1 | -0.692 |
| COc1ncccc1NC(=O)N(Cc1ccccn1)C1CC1 | 9.11 |
| Cc1nn(C)c(C)c1C1CCCN1C(=O)c1ccc2c(c1)OCCO2 (stereo not given) | -10.6 |
| CN(CC(N)=O)CC(=O)N1CC=C(c2ccccc2)CC1 | -5.1 |
| c1ccc2nc(N3CCOC(Cn4cncn4)C3)cnc2c1 (stereo not given) | -11.5 |
| CC(Cn1cccn1)NCc1csc(-c2ccsc2)n1 (stereo not given) | -3.96 |

| Compound | cytotoxicity at 10 µM [%] |
| --- | --- |
| CN1CCC/C1=N\S(=O)(=O)c1ccc(NC(=O)c2ccsc2)cc1 | 6.49 |
| CCc1nc(C)c(C(=O)N2CCCN(Cc3cnn(C)c3)CC2)s1 | -2.41 |
| CC(C)(C)NCc1ccc(OCc2ccc3c(c2)OCCO3)cc1 | 1.99 |
| CN1CCC2(CC1)C(=O)N(c1cccnc1)c1ccc(F)cc12 | 3.65 |
| COCC(=O)N1CCN(Cc2cccnc2)c2ncccc2C1 | 10.2 |
| COCCNC(=O)[C@H]1CN(Cc2scnc2C)C[C@H]2OCC[C@@H]12 | -8.94 |
| O=C(C1CCOCC1)N1C[C@@H]2[C@@H](C1)OCC(=O)N2Cc1ccncc1 | -8.8 |
| COc1cccc(CN2CCC3(CC2)CCN(C(=O)[C@@H]2CCCO2)C3)c1 | 0.523 |
| O=C(C1CCC1)N1CCO[C@H]2[C@H](OCCCn3cccn3)CC[C@@H]21 | 16.7 |
| c1c2c(nn1CC1CCOCC1)C(CNC1CCOCC1)OCC2 (stereo not given) | 5.83 |
| Cc1ccsc1C(=O)N1CC[C@H]2CO[C@H](CN(C)C)[C@H]2C1 | 2.93 |
| CN(Cc1ccco1)C[C@@H]1OC[C@H]2CN(Cc3nccs3)CC[C@H]21 | -5.46 |
| CCn1ncc2c1C(COCC1CC1)N(Cc1cnn(C)c1)CC2 (stereo not given) | 8.98 |
| O=C1CCCN1Cc1ncn2c1CN(C(=O)N1CCCC1)CCC2 | -2.36 |
| CNCC(=O)N1CC(c2cc(Nc3nc(C)cs3)nc(C)n2)C1 | -21.2 |
| CC(C)CCN1C[C@@H]2OCCN(c3ncc(F)cn3)[C@@H]2C1 | 4.91 |
| Cc1cccc(CN2CCc3[nH]nc(C(=O)N(C)C)c3C2)n1 | -0.596 |
| CN(C)C(=O)N1CCC2(CCCN(CCOc3ccccc3)C2)C1 (stereo not given) | -0.537 |
| Cn1cc(CN2CC[C@@H]3[C@H]2CCC(=O)N3c2ccccc2)cn1 | 7.42 |
| Cc1cccc(CN2CCn3cc(Cn4cccn4)nc3C2)n1 | 3.27 |
| CCc1cnc(N2C[C@@H]3C[C@H](C(=O)NC)[C@H](C2)O3)nc1 | 9.76 |
| CCc1cnc(N2C[C@@H]3C[C@H](C(=O)N(C)C)[C@H](C2)O3)nc1 | -12.1 |

Source: ChEMBL document CHEMBL4513216, “Probing the Open Global Health Chemical Diversity Library for Multistage-Active Starting Points for Next-Generation Antimalarials” (ACS Infect Dis, 2020)
